Most compounds without a hit are left out; they make up all but 2.9% or so of the library.
OX1R antag-1: antagonists of human orexin 1 receptor (OX1R); inhibition, % at 6.6 µM; O43613; hit rate 1.8% among 330,000; OX1R-expressing cells, FRET antagonist read-out; AID 485270; in the data active = inhibition mostly above about 38%, no sharp cut-off; inactive = mostly below about 40%
Target sequence (O43613 whole entry, looked up): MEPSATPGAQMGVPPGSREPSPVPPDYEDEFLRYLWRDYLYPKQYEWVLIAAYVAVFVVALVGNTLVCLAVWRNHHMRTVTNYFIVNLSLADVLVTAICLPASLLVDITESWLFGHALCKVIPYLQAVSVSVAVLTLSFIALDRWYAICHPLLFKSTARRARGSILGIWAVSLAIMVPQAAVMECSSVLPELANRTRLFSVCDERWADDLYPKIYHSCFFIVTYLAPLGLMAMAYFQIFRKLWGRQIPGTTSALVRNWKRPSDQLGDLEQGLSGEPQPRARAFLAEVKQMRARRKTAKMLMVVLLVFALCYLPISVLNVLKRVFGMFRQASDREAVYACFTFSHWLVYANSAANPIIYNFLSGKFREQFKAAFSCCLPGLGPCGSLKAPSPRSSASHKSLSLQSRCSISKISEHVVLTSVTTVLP
OX1R antag-2: blocks the human orexin 1 receptor. CHO/OX1R cells, Fluo-8 calcium fluorescence, orexin A. inhibition, % at 5 µM. hit rate 0.43% among 330,000. AID 434989;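 active = inhibition above its plate's threshold, mean inhibition of all tested compounds on the plate plus 3 SD, cut at about 37% in these data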
CHO-K1 Ca antag: M1 antagonist counterscreen hit in parental CHO-K1 cells; hit rate 0.6% among 360,000; ATP-induced calcium, Fluo-8 fluorescence; inhibition, % at 3 µM;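 active = inhibition above a per-plate cutoff, the plate's mean sample inhibition plus 3 SD, cut at about 24% in these data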
CHO-K1 Ca PAM: nonselective activator or artifact in parental CHO-K1 calcium assay. hit rate 0.02% among 360,000. activation, % at 3 µM. ATP EC20, Fluo-8 calcium fluorescence; 0% at ATP EC20, 100% at ATP max;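 active = activation above the run cutoff, the mean activation of all test compounds plus 3 SD, cut at about 40% in these data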;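 also: peak over basal fluorescence ratio in a 140 s read after ATP addition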
CHO parental Ca: signal in parental CHO cells, OX1R antagonist counter-screen; parental CHO-K1, ATP-induced calcium, Fluo-8 fluorescence; inhibition, % at 5.6 µM; hit rate 0.63% among 330,000;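 active = inhibition above that plate's mean sample inhibition plus 3 SD, cut at about 26% in these data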
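Material: parental CHO cells / Compound: single nominal dose of 5.6 µM per compound / Signal: Fluo-8 fluorescence / Replicates: singlicate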
CHO-K1 Ca ag: counter-screen for M1 agonists: effect in parental CHO-K1 cells; Fluo-8 calcium fluorescence; scaled to maximal ATP response, vehicle zero; activation, % at 3 µM; hit rate 0.48% among 360,000; AID 602248; in the data active = activation above about 15%;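 also: untransfected CHO-K1 host cells lacking M1 receptor as counterscreen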
Hits are given with their value; n = inactive; x = no result given.

SMILES	OX1R antag-1	OX1R antag-2	CHO-K1 Ca antag	CHO-K1 Ca PAM	CHO parental Ca	CHO-K1 Ca ag
O=C(Nc1cccnc1)c1ccc(-c2ccccc2)cc1	n	n	n	n	n	n
O=C(NCCCO)c1cc2ccccc2[nH]1	n	n	n	n	n	n
Cc1cn([C@@H](CCCCNC(=O)OC(C)(C)C)C(=O)NCCCCCCCCCCC(=O)N2CCN(C(=O)OC(C)(C)C)CC2)nn1	61	n	n	n	61	16
COc1ccccc1Cc1c(-c2cccc(Cl)c2)nc2ccc(Br)cn12	x	x	n	n	x	n
COc1ccc(CN(C(=O)CSc2nnc(-c3c[nH]c4ccccc34)o2)c2ccc(F)cc2)cc1OC	81	n	n	n	35	n
Cc1ccc(NC(=O)NCC2CC2(Cl)Cl)cc1 (stereo not drawn)	n	n	n	n	n	n
O=C(NCC1CCCO1)Nc1cc(Cl)cc(Cl)c1 (stereo not drawn)	n	n	25	n	n	n
COCc1ccc(C(=O)NC2CCCN(Cc3ccccc3F)C2)o1 (stereo not drawn)	n	n	n	n	n	n
O=C(c1ccco1)N1CCN(c2ccc(Cl)c(Cl)c2)CC1	n	n	26	n	n	n
Cc1nc(-c2ccc(O)c(O)c2)cs1	n	n	26	n	n	n
Cn1c(CCNC(=O)c2ccccc2F)nnc1SCC(=O)Nc1nncs1	n	n	n	n	n	n
CCCC(=O)Nc1nc2ccc3nc(C)sc3c2s1	n	n	n	n	n	n
COc1cccc(CN(C)C(=O)c2cc(COc3ccc4ncccc4c3)on2)c1	n	n	44	n	66	19
CC(=O)NC(c1ccccc1)c1nc(-c2ccc(C)c(C)c2)cs1 (stereo not drawn)	x	x	n	n	x	n
CC(=O)N1CCc2cc(S(=O)(=O)NC(CC(C)C)C(=O)N3CCCC3)ccc21 (stereo not drawn)	n	n	n	n	n	n
O=C(Cn1nc(-c2ccc3c(c2)OCCO3)ccc1=O)Nc1ccc(-n2cnnn2)cc1	n	n	n	n	29	n
O=C(Nc1cccc(-c2csc(-c3ccccc3)n2)c1)c1cccs1	67	n	n	n	n	n
O=[N+]([O-])c1ccc(-c2nnc(CNC3CCCC3)o2)cc1	63	n	n	n	n	n
COc1cccc(-c2ccc3nnc(SCC(=O)N4CCCC4)n3n2)c1	n	n	n	n	n	n
COc1ccc(NC(=O)COc2coc(CN3CCc4ccccc4C3)cc2=O)cc1	n	n	n	n	n	n
CC(C)(C)C(=O)NC(=S)NNC(=O)c1ccc(Cl)cc1Cl	n	63	59	n	52	119
Cc1cc(C)cc(NC(=S)N2CCN(C(=O)c3ccco3)CC2)c1	n	n	25	n	n	n
Cc1ccc(CNC(=O)c2nccnc2C(=O)O)cc1	n	n	n	n	n	n
COc1cc(-c2nc(CN3CCCCC3CCNC(C)=O)c(C)o2)ccc1F (stereo not drawn)	n	n	n	n	n	n
CC(C)CC1C(=O)N(Cc2cn(Cc3ccco3)nn2)CCS(=O)(=O)N1Cc1ccc(-c2ccc(F)cc2)cc1 (stereo not drawn)	x	x	n	n	x	n
SMILES	OX1R antag-1	OX1R antag-2	CHO-K1 Ca antag	CHO-K1 Ca PAM	CHO parental Ca	CHO-K1 Ca ag
CCCCn1c(N)c(N(C)C(=O)c2cn(-c3ccccc3)nc2-c2ccccc2)c(=O)[nH]c1=O	n	n	n	n	n	n
O=C(COC(=O)C1CCN(S(=O)(=O)c2ccc3c(c2)OCCO3)CC1)Nc1ccc(C(F)(F)F)cc1	n	n	24	n	n	n
C=CC[n+]1c(/C=C/c2ccc(OC(C)=O)c(OC)c2)ccc2ccccc21	48	n	n	n	n	n
CCOc1ccccc1N1CCN(C(=O)c2ccc3nc(N)sc3c2)CC1	n	n	n	n	n	n
O=C(Nc1ccccc1)c1ccc(Nc2c([N+](=O)[O-])cc([N+](=O)[O-])c3ccccc23)cc1	n	n	n	n	n	n
Cc1nc2ccccc2c2oc(C(=O)NCC3COc4ccccc4O3)cc12 (stereo not drawn)	85	n	n	n	41	n
CN(CCC(=O)Nc1ccc(Cl)cc1)Cc1ccccc1	n	n	n	n	n	n
COc1cccc(NC2=C(NCCO)C(=O)c3ccccc3C2=O)c1	45.6	n	n	n	n	n
O=C(Oc1ccc2c(c1)O/C(=C\c1ccncc1)C2=O)c1cccs1	n	n	n	n	n	n
Cc1ccc(S(=O)(=O)N2CCOCC2)cc1NC(=O)CSc1nnnn1C1CC1	x	x	n	n	x	n
Cc1nc2ccc(NC(=O)c3ccc4ccccc4n3)cc2s1	65	n	n	n	n	n
CSC[C@H]1CN(c2ccccc2)C(=O)[C@@H]1CC(=O)Nc1ccc(Br)cc1	x	x	n	n	x	n
OC1CCC(Nc2ccn3nc(-c4cccc(Cl)c4)cc3n2)CC1 (stereo not drawn)	x	x	n	n	x	n
COCCNC(=O)C1CCC(Cn2c(=S)[nH]c3ccccc3c2=O)CC1 (stereo not drawn)	n	n	30	n	n	n
COc1cc(/C=N/NC(=O)CSc2cc(C)c(Br)cc2C)ccc1O	48.0	n	n	n	n	n
C/C(=N\OCC(=O)NC(C)C)c1cccs1	n	n	n	n	n	n
Cn1c(=O)c(NCCc2ccccc2)c2c3c(cccc31)C(=O)c1ccccc1-2	n	108	70	n	100	124
O=c1c2oc3ccccc3c2ncn1Cc1ccc(Cl)cc1	n	n	n	n	n	n
CC1=CC2=NC(=O)/C(=C/c3coc4ccc(Cl)cc4c3=O)C(=N)N2O1	n	n	27	n	39	56
C=CCCCCCCCCC(=O)NN	n	n	n	n	n	n
Cc1c(C(=O)N2CCCC2)sc(NC(=O)c2ccc(Cl)cc2)c1C#N	n	n	24	n	n	n
CC(=O)OCCCNc1cc(Sc2ccc(C)cc2)c2nonc2c1[N+](=O)[O-]	n	n	n	n	n	n
CC(=O)N(c1ccccc1)C1CCCC1	n	n	n	n	n	n
O=C(N/N=C\c1cn(-c2ccccc2)nc1-c1ccccc1)c1ccc2c(c1)OCO2	77	n	n	n	n	n
CCCCC(=O)Nc1nc2ccc3nc(C)sc3c2s1	52	n	n	n	n	n
O=C(NC(=S)N1CCN(Cc2ccccc2)CC1)c1ccco1	n	n	n	n	100	n
Cc1ccccc1C(=O)NNS(=O)(=O)c1ccc(F)cc1	x	x	24	n	x	n
COc1ccc(C(=O)NCCCNC(=O)c2cc3ccccc3[nH]2)cc1OC	70	n	n	n	n	n
CC(C)NC(=O)c1ccc2sc([C@H]3C[C@H](O)[C@@H](CO)O3)nc2c1	x	x	n	n	x	n
